ChEMBL document CHEMBL4732185, “Synthesis, biological evaluation and structure-activity relationship of novel dichloroacetophenones targeting pyruvate dehydrogenase kinases with potent anticancer activity” (Eur J Med Chem, 2021)
Activity calls are given as the source filed them. The calls are words filed in the database; no cut-off is given here.

Tests used:
A-375 [1] = assay: Induction of apoptosis in human A375 cells assessed as late apoptotic cells at 1 uM after 36 hrs by annexinV-FITC/propidium iodide staining based flow cytometric analysis (reference value: 1.02%); format: functional
MCF7 = assay: Antiproliferative activity against human MCF7 cells assessed as growth inhibition at 1 uM after 72 hrs by MTT assay relative to control; format: functional; conditions: read-out: GI
Summary of the method: (§1)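 Single-concentration MTT screen on MCF-7 and A549 cells grown in DMEM + 10% FBS. Cells at 3000–6000/well, cultured overnight, then given compound in buffer with 1% DMSO for 72 h. MTT (0.5 mg/mL) added for 4 h, formazan dissolved in DMSO, A570 read. Percent inhibition reported as the average ± S.D. of three independent measurements.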

A-375 [2] = assay: Induction of cell cycle arrest in human A375 cells assessed as accumulation at G1 phase at 1 uM after 24 hrs by propidium iodide staining based flow cytometric analysis (reference value: 52.65%); format: functional
[3] = molecular target: [Pyruvate dehydrogenase (acetyl-transferring)] kinase isozyme 3, mitochondrial (Homo sapiens, UniProt Q15120); assay: Binding affinity to PDK3 (unknown origin) by isothermal titration calorimetry
[Pyruvate dehydrogenase (acetyl-transferring)] kinase isozyme 3, mitochondrial, sequence (Q15120 whole entry): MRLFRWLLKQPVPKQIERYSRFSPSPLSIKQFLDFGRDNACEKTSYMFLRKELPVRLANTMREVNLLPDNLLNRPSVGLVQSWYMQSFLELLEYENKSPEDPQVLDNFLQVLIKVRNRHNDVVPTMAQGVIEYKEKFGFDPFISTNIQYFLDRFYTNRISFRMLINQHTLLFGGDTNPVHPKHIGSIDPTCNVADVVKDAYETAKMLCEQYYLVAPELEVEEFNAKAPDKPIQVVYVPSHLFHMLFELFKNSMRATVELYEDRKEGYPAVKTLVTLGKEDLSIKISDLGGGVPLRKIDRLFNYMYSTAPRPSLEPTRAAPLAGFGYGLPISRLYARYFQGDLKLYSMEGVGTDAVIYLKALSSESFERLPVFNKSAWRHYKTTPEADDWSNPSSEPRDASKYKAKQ
Summary of the method: (§2)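 Isothermal titration calorimetry at 25 °C. Compound dissolved in DMSO, diluted to 100 µM in buffer and placed in the titration syringe; 250 µL of PDK protein solution in the reaction cell. Titrant added in 2.5 µL increments per injection.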

A-375 [4] = assay: Induction of apoptosis in human A375 cells assessed as viable cells at 1 uM after 36 hrs by annexinV-FITC/propidium iodide staining based flow cytometric analysis (reference value: 94.15%); format: functional; conditions: read-out: Activity
A-375 [5] = assay: Induction of apoptosis in human A375 cells assessed as viable cells at 5 uM after 24 hrs by annexinV-FITC/propidium iodide staining based flow cytometric analysis (Rvb= 97.94%); format: functional; conditions: read-out: Activity
[6] = molecular target: [Pyruvate dehydrogenase (acetyl-transferring)] kinase isozyme 1, mitochondrial (Homo sapiens, UniProt Q15118); assay: Binding affinity to PDK1 (unknown origin) by isothermal titration calorimetry; summary of the method: as §2
[Pyruvate dehydrogenase (acetyl-transferring)] kinase isozyme 1, mitochondrial, sequence (Q15118 whole entry): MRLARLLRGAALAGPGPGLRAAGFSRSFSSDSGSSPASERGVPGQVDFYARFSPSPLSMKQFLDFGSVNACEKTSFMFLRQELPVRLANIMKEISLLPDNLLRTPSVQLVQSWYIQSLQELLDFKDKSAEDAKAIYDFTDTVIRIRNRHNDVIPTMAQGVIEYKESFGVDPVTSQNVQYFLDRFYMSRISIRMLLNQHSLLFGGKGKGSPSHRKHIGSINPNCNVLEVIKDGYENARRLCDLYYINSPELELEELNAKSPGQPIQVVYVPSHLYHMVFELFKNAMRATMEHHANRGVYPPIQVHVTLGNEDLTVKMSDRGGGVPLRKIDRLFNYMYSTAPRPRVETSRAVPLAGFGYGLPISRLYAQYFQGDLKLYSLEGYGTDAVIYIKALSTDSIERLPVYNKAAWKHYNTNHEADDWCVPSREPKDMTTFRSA

A-375 [7] = assay: Induction of apoptosis in human A375 cells assessed as necrotic cells at 1 uM after 36 hrs by annexinV-FITC/propidium iodide staining based flow cytometric analysis (reference value: 1.63%); format: functional
A-375 [8] = assay: Induction of apoptosis in human A375 cells assessed as viable cells at 5 uM after 36 hrs by annexinV-FITC/propidium iodide staining based flow cytometric analysis (reference value: 94.15%); format: functional; conditions: read-out: Activity
A549 [9] = assay: Antiproliferative activity against human A549 cells assessed as growth inhibition after 72 hrs by MTT assay; format: functional, cell-based; conditions: Homo sapiens, A549, 72 h; read-out: IC50
Summary of the method: (§3)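 MTT viability assay. Cancer lines seeded at 3000–6000 cells/well and L02 at 7000 cells/well, cultured overnight, then exposed to a full dose range for 72 h. MTT (0.5 mg/mL) added for 4 h, supernatant removed, formazan dissolved in DMSO, absorbance read at 570 nm. IC50 taken as the mean of three independent experiments. Cells grown in DMEM + 10% FBS, 37 °C, 5% CO2.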

A-375 [10] = assay: Induction of cell cycle arrest in human A375 cells assessed as accumulation at S phase at 2.5 uM after 24 hrs by propidium iodide staining based flow cytometric analysis (reference value: 37.33%); format: functional
A-375 [11] = assay: Induction of apoptosis in human A375 cells assessed as necrotic cells at 5 uM after 12 hrs by annexinV-FITC/propidium iodide staining based flow cytometric analysis (reference value: 0.56%); format: functional
A-375 [12] = assay: Induction of cell cycle arrest in human A375 cells assessed as accumulation at G2 phase at 5 uM after 24 hrs by propidium iodide staining based flow cytometric analysis (reference value: 10.02%); format: functional
A-375 [13] = assay: Induction of cell cycle arrest in human A375 cells assessed as accumulation at G2 phase at 2.5 uM after 24 hrs by propidium iodide staining based flow cytometric analysis (reference value: 10.02%); format: functional
[14] = Toxicity in mouse xenografted with human A375 cells assessed as reduction in body weight at 5 mg/kg, im administered once per three days for 21 days; format: organism-based; conditions: in vivo, 504 h, time 21 day
Summary of the method: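 A375 cells at 80% confluence harvested with trypsin/EDTA, resuspended in serum-free DMEM, and injected subcutaneously into the right flank. Tumours visible at 7 days. Mice randomized to vehicle or 5 mg/kg (n = 4/group), dosed intramuscularly once every three days. Body weight followed over 21 days.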

A-375 [15] = assay: Induction of mitochondrial membrane depolarization in human A375 cells at 2 to 10 uM after 4 hrs by TMRM staining based confocal microscopic analysis; format: functional, cell-based; conditions: dose 2-10 µM
Summary of the method: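 A375 cells seeded at 4 x 10⁴ cells/mL and grown overnight at 37 °C. Treated 4 h at 37 °C. TMRM in fresh medium added for 15 min at 37 °C. Cells washed 3 times with cool PBS and imaged by laser scanning confocal microscopy.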

SH-SY5Y = assay: Antiproliferative activity against human SHSY-5Y cells assessed as growth inhibition after 72 hrs by MTT assay; format: functional, cell-based; conditions: Homo sapiens, SH-SY5Y, 72 h; read-out: IC50; summary of the method: as §3
A-375 [16] = assay: Induction of apoptosis in human A375 cells assessed as viable cells at 2.5 uM after 36 hrs by annexinV-FITC/propidium iodide staining based flow cytometric analysis (reference value: 94.15%); format: functional; conditions: read-out: Activity
A549 [17] = assay: Antiproliferative activity against human A549 cells assessed as growth inhibition at 10 uM after 72 hrs by MTT assay relative to control; format: functional; conditions: read-out: GI; summary of the method: as §1
A-375 [18] = assay: Induction of apoptosis in human A375 cells assessed as early apoptotic cells at 5 uM after 24 hrs by annexinV-FITC/propidium iodide staining based flow cytometric analysis (reference value: 0.87%); format: functional
A-375 [19] = assay: Induction of apoptosis in human A375 cells assessed as early apoptotic cells at 5 uM after 36 hrs by annexinV-FITC/propidium iodide staining based flow cytometric analysis (reference value: 3.2%); format: functional
A-375 [20] = assay: Induction of cell cycle arrest in human A375 cells assessed as accumulation at G1 phase at 5 uM after 24 hrs by propidium iodide staining based flow cytometric analysis (reference value: 52.65%); format: functional
A-375 [21] = assay: Induction of apoptosis in human A375 cells assessed as necrotic cells at 5 uM after 24 hrs by annexinV-FITC/propidium iodide staining based flow cytometric analysis (reference value: 0.56%); format: functional
[22] = molecular target: [Pyruvate dehydrogenase (acetyl-transferring)] kinase isozyme 4, mitochondrial (Homo sapiens, UniProt Q16654); assay: Binding affinity to PDK4 (unknown origin) by isothermal titration calorimetry; summary of the method: as §2
[Pyruvate dehydrogenase (acetyl-transferring)] kinase isozyme 4, mitochondrial, sequence (Q16654 whole entry): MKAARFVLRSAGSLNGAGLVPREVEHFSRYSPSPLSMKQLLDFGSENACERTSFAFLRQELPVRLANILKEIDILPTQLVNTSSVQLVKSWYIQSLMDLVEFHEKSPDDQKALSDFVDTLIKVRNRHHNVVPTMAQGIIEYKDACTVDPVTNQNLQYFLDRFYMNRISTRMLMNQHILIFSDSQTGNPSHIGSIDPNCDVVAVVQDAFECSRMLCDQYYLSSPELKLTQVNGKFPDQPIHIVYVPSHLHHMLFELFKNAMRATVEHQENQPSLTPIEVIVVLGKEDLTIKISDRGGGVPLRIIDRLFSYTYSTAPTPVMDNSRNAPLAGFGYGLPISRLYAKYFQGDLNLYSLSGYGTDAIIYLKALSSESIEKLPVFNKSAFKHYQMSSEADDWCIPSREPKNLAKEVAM

A-375 [23] = assay: Induction of apoptosis in human A375 cells assessed as late apoptotic cells at 5 uM after 36 hrs by annexinV-FITC/propidium iodide staining based flow cytometric analysis (reference value: 1.02%); format: functional
A-375 [24] = assay: Induction of apoptosis in human A375 cells assessed as necrotic cells at 5 uM after 36 hrs by annexinV-FITC/propidium iodide staining based flow cytometric analysis (reference value: 1.63%); format: functional
A-375 [25] = assay: Induction of apoptosis in human A375 cells assessed as late apoptotic cells at 5 uM after 12 hrs by annexinV-FITC/propidium iodide staining based flow cytometric analysis (reference value: 0.63%); format: functional

In the case of CC(C)(CO)c1ccc(Nc2ccc(C(=O)C(Cl)Cl)cc2[N+](=O)[O-])cc1, the Activity (A-375 [1]) is reported as 7.43%, the inhibition of growth at 1 µM (MCF7) is reported as 38.9% and the Activity (A-375 [2]) is reported as 55.72%. It also gave a Kd [3] of 7.8 µM, a viability at 1 µM (A-375 [4]) of 81.9% and a viability at 5 µM (A-375 [5]) of 70.9%. For the same compound, the Kd [6] was 0.21 µM, the Activity (A-375 [7]) was 4.06% and the viability at 5 µM (A-375 [8]) was 44.5%. For the same compound, the IC50 (A549 [9]) was 3.2 µM, the Activity (A-375 [10]) was 30.75% and the Activity (A-375 [11]) was 1.65%. The Activity (A-375 [12]) was 5.71%, the Activity (A-375 [13]) was 8.5% and the Activity [14] was “Non-Toxic”. The Activity (A-375 [15]) was “Active”, the IC50 (SH-SY5Y) was 1.7 µM and the viability at 2.5 µM (A-375 [16]) was 68.9%. The inhibition of growth at 10 µM (A549 [17]) was 98.6%, the Activity (A-375 [18]) was 6.47% and the Activity (A-375 [19]) was 6.52%. For the same compound, the Activity (A-375 [20]) was 66.86%, the Activity (A-375 [21]) was 3.56% and the Kd [22] was 9.2 µM. For the same compound, the Activity (A-375 [23]) was 38.81%, the Activity (A-375 [24]) was 4.21% and the Activity (A-375 [25]) was 6.88%.
